Data published in ChEMBL document CHEMBL3784993, “Synthesis and anticancer activity of some 5-fluoro-2'-deoxyuridine phosphoramidates” (Bioorg Med Chem, 2016).

Tests used:
HeLa [1] = experiment: Selectivity index, ratio of IC50 for HDF cells to IC50 for human HeLa cells; type: functional
Method in brief: (§1)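 SI is calculated as the IC50 in normal human dermal fibroblasts (HDF) divided by the IC50 in the respective cancer line. Both values come from 72 h SRB assays. SD is from three independent experiments.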

HeLa [2] = experiment: Cytotoxicity against human HeLa cells after 72 hrs by SRB assay; type: functional, cell-based
Method in brief: (§2)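 SRB protein-stain assay. Cells were seeded at about 10,000 per well and grown 24 h to a partial monolayer. They were then exposed for 72 h at 37 °C (5% CO2, 90% RH) to six concentrations: 0.1, 0.2, 1, 2, 10 and 20 µM. Final DMSO was ≤0.1%. Cells were TCA-fixed and stained with 0.4% SRB, and OD was read at 490 nm. Survival was expressed versus untreated cells. Cytarabine served as internal standard, with three experiments.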

[3] = Cytotoxicity against HDF cells after 72 hrs by SRB assay; type: cell-based; details: Homo sapiens
[4] = Selectivity index, ratio of IC50 for HDF cells to IC50 for human KB cells; type: functional; method in brief: as §1
HepG2 [5] = experiment: Selectivity index, ratio of IC50 for HDF cells to IC50 for human HepG2 cells; type: functional; method in brief: as §1
HepG2 [6] = experiment: Cytotoxicity against human HepG2 cells after 72 hrs by SRB assay; type: functional, cell-based; details: HepG2, 72 h
MCF7 [7] = experiment: Selectivity index, ratio of IC50 for HDF cells to IC50 for human MCF7 cells; type: functional; method in brief: as §1
143B [8] = experiment: Cytotoxicity against human thymidine kinase deficient 143B cells after 72 hrs by SRB assay; type: functional, cell-based; method in brief: as §2
MCF7 [9] = experiment: Cytotoxicity against human MCF7cells after 72 hrs by SRB assay; type: functional, cell-based; details: MCF7, 72 h
143B [10] = experiment: Selectivity index, ratio of IC50 for HDF cells to IC50 for human 143B cells; type: functional; method in brief: as §1
KB = experiment: Cytotoxicity against human KB cells after 72 hrs by SRB assay; type: functional, cell-based; method in brief: as §2
143B [11] = experiment: Cytotoxicity against human 143B cells after 72 hrs by SRB assay; type: functional, cell-based; method in brief: as §2
HeLa [12] = experiment: Cytotoxicity against human HeLa cells after 72 hrs in presence of human recombinant cytochrome P450 isoform mixture by SRB assay; type: functional, cell-based

Question: For `COC(=O)[C@H](C)NP(=O)(OC[C@H]1O[C@@H](n2cc(F)c(=O)[nH]c2=O)C[C@@H]1OC(=O)OC(C)(C)C)Oc1ccc(Cl)cc1` (stereo partly drawn), which “Ratio IC50” value (HeLa [1]) is on record?
Answer: 3.76

Question: And the IC50 (HeLa [2])?
Answer: 1.65 µM

Question: And the IC50 [3]?
Answer: 6.21 µM

Question: What about the “Ratio IC50” value [4] of the same compound?
Answer: 4.03

Question: What about the “Ratio IC50” value (HepG2 [5]) of the same compound?
Answer: 1.66

Question: What about the IC50 (HepG2 [6]) of the same compound?
Answer: 3.47 µM

Question: What about the “Ratio IC50” value (MCF7 [7]) of the same compound?
Answer: 2.39

Question: And the IC50 (143B [8])?
Answer: 3.07 µM

Question: What about the IC50 (MCF7 [9]) of the same compound?
Answer: 2.56 µM

Question: And the “Ratio IC50” value (143B [10])?
Answer: 4.11

Question: What about the IC50 (KB) of the same compound?
Answer: 1.54 µM

Question: What about the IC50 (143B [11]) of the same compound?
Answer: 1.51 µM

Question: Which results are given for `[N-]=[N+]=NCCCCNP(=O)(OC[C@H]1O[C@@H](n2cc(F)c(=O)[nH]c2=O)C[C@@H]1O)Oc1ccc(Cl)cc1` (stereo partly drawn)?
Answer: IC50 (HeLa [2]): 72.1 µM; IC50 [3]: > 100 µM; IC50 (HepG2 [6]): > 100 µM; IC50 (HeLa [12]): 20.6 µM; IC50 (MCF7 [9]): 67.6 µM; IC50 (KB): 71.3 µM

Question: For `C#CCNP(=O)(OC[C@H]1O[C@@H](n2cc(F)c(=O)[nH]c2=O)C[C@@H]1OC(=O)OC(C)(C)C)Oc1ccc(Cl)cc1` (stereo partly drawn), which “Ratio IC50” value (HeLa [1]) is on record?
Answer: 1.65

Question: And the IC50 (HeLa [2])?
Answer: 4.36 µM

Question: What about the IC50 [3] of the same compound?
Answer: 7.21 µM

Question: What about the “Ratio IC50” value [4] of the same compound?
Answer: 1.65

Question: And the “Ratio IC50” value (HepG2 [5])?
Answer: 1.97

Question: What about the IC50 (HepG2 [6]) of the same compound?
Answer: 3.66 µM

Question: What about the “Ratio IC50” value (MCF7 [7]) of the same compound?
Answer: 1.53

Question: And the IC50 (143B [8])?
Answer: 3.62 µM

Question: And the IC50 (MCF7 [9])?
Answer: 4.71 µM

Question: And the “Ratio IC50” value (143B [10])?
Answer: 2.39

Question: And the IC50 (KB)?
Answer: 4.37 µM

Question: What about the IC50 (143B [11]) of the same compound?
Answer: 3.02 µM

Question: For `CC(C)(C)OC(=O)O[C@H]1C[C@H](n2cc(F)c(=O)[nH]c2=O)O[C@@H]1CO`, which IC50 (HeLa [2]) is on record?
Answer: 63.5 µM

Question: And the IC50 [3]?
Answer: > 100 µM

Question: And the IC50 (HepG2 [6])?
Answer: 80.4 µM

Question: And the IC50 (143B [8])?
Answer: 47 µM

Question: What about the IC50 (MCF7 [9]) of the same compound?
Answer: 64.2 µM

Question: What about the IC50 (KB) of the same compound?
Answer: 75.9 µM

Question: And the IC50 (143B [11])?
Answer: 18 µM

Question: What does the source list for `COC(=O)[C@H](C)NP(=O)(OC[C@H]1O[C@@H](n2cc(F)c(=O)[nH]c2=O)C[C@@H]1OC(=O)OC(C)(C)C)Oc1ccccc1` (stereo partly drawn)?
Answer: IC50 (HeLa [2]): 8.34 µM; IC50 [3]: 17.5 µM; IC50 (HepG2 [6]): 9.28 µM; IC50 (MCF7 [9]): 6.29 µM; IC50 (KB): 8.34 µM

Question: Which results are given for `CCCNP(=O)(OC[C@H]1O[C@@H](n2cc(F)c(=O)[nH]c2=O)C[C@@H]1O)Oc1ccc(Cl)cc1` (stereo partly drawn)?
Answer: IC50 (HeLa [2]): 50.2 µM; IC50 [3]: 61 µM; IC50 (HepG2 [6]): 41.9 µM; IC50 (HeLa [12]): 45.9 µM; IC50 (MCF7 [9]): 27.2 µM; IC50 (KB): 50.4 µM

Question: Which IC50 (HeLa [2]) does the source give for `CNP(=O)(OC[C@H]1O[C@@H](n2cc(F)c(=O)[nH]c2=O)C[C@@H]1OC(=O)OC(C)(C)C)Oc1ccc(Cl)cc1` (stereo partly drawn) here?
Answer: 7.27 µM

Question: What about the IC50 [3] of the same compound?
Answer: 12.4 µM

Question: And the IC50 (HepG2 [6])?
Answer: 6.55 µM

Question: What about the IC50 (143B [8]) of the same compound?
Answer: 13.1 µM

Question: And the IC50 (MCF7 [9])?
Answer: 8.18 µM

Question: What about the IC50 (KB) of the same compound?
Answer: 7.28 µM

Question: And the IC50 (143B [11])?
Answer: 6.72 µM

Question: With `CNP(=O)(OC[C@H]1O[C@@H](n2cc(F)c(=O)[nH]c2=O)C[C@@H]1O)Oc1ccc(Cl)cc1` (stereo partly drawn) as the compound, how does the “Ratio IC50” value (HeLa [1]) read?
Answer: 2.05

Question: What about the IC50 (HeLa [2]) of the same compound?
Answer: 5.78 µM

Question: What about the IC50 [3] of the same compound?
Answer: 11.8 µM

Question: What about the “Ratio IC50” value [4] of the same compound?
Answer: 2.66

Question: What about the “Ratio IC50” value (HepG2 [5]) of the same compound?
Answer: 1.27

Question: And the IC50 (HepG2 [6])?
Answer: 9.34 µM

Question: What about the “Ratio IC50” value (MCF7 [7]) of the same compound?
Answer: 2.66

Question: And the IC50 (143B [8])?
Answer: 12.7 µM

Question: And the IC50 (MCF7 [9])?
Answer: 4.44 µM

Question: What about the “Ratio IC50” value (143B [10]) of the same compound?
Answer: 5.58

Question: And the IC50 (KB)?
Answer: 4.45 µM

Question: And the IC50 (143B [11])?
Answer: 2.12 µM

Question: For `CCNP(=O)(OC[C@H]1O[C@@H](n2cc(F)c(=O)[nH]c2=O)C[C@@H]1O)Oc1ccc(Cl)cc1` (stereo partly drawn), which IC50 (HeLa [2]) is on record?
Answer: 8.19 µM

Question: What about the IC50 [3] of the same compound?
Answer: 16.3 µM

Question: What about the IC50 (HepG2 [6]) of the same compound?
Answer: 5.39 µM

Question: And the IC50 (143B [8])?
Answer: 16 µM

Question: And the IC50 (MCF7 [9])?
Answer: 19.4 µM

Question: What about the IC50 (KB) of the same compound?
Answer: 8.21 µM

Question: What about the IC50 (143B [11]) of the same compound?
Answer: 2.41 µM

Question: Which IC50 (HeLa [2]) does the source give for `C#CCNP(=O)(OC[C@H]1O[C@@H](n2cc(F)c(=O)[nH]c2=O)C[C@@H]1O)Oc1ccc(Cl)cc1` (stereo partly drawn) here?
Answer: 10.6 µM

Question: What about the IC50 [3] of the same compound?
Answer: 31 µM

Question: What about the IC50 (HepG2 [6]) of the same compound?
Answer: 24.5 µM

Question: And the IC50 (143B [8])?
Answer: 3.9 µM

Question: What about the IC50 (MCF7 [9]) of the same compound?
Answer: 12 µM

Question: What about the IC50 (KB) of the same compound?
Answer: 25.3 µM

Question: What about the IC50 (143B [11]) of the same compound?
Answer: 3.61 µM

Question: For `Nc1ccn([C@@H]2O[C@H](CO)[C@@H](O)[C@@H]2O)c(=O)n1` [CYTARABINE], which “Ratio IC50” value (HeLa [1]) is on record?
Answer: 1.41

Question: And the IC50 [3]?
Answer: 4.99 µM

Question: What about the “Ratio IC50” value [4] of the same compound?
Answer: 1.23

Question: And the “Ratio IC50” value (HepG2 [5])?
Answer: 1.75

Question: What about the IC50 (HepG2 [6]) of the same compound?
Answer: 2.86 µM

Question: What about the “Ratio IC50” value (MCF7 [7]) of the same compound?
Answer: 1.31

Question: What about the IC50 (143B [8]) of the same compound?
Answer: 16.9 µM

Question: What about the “Ratio IC50” value (143B [10]) of the same compound?
Answer: 2.42

Question: And the IC50 (143B [11])?
Answer: 2.06 µM

Question: Which “Ratio IC50” value (HeLa [1]) does the source give for `O=c1[nH]c(=O)n([C@H]2C[C@H](O)[C@@H](CO)O2)cc1F` [FLOXURIDINE] here?
Answer: 2.01

Question: What about the IC50 [3] of the same compound?
Answer: 13.1 µM

Question: What about the “Ratio IC50” value [4] of the same compound?
Answer: 1.5

Question: What about the “Ratio IC50” value (HepG2 [5]) of the same compound?
Answer: 1.47

Question: What about the IC50 (HepG2 [6]) of the same compound?
Answer: 8.91 µM

Question: What about the “Ratio IC50” value (MCF7 [7]) of the same compound?
Answer: 1.07

Question: What about the IC50 (143B [8]) of the same compound?
Answer: 14.1 µM

Question: And the “Ratio IC50” value (143B [10])?
Answer: 2.17

Question: What about the IC50 (143B [11]) of the same compound?
Answer: 6.02 µM

Question: With `O=c1[nH]cc(F)c(=O)[nH]1` [FLUOROURACIL] as the compound, how does the “Ratio IC50” value (HeLa [1]) read?
Answer: 1.13

Question: What about the IC50 [3] of the same compound?
Answer: 7.02 µM

Question: And the “Ratio IC50” value [4]?
Answer: 1.45

Question: And the “Ratio IC50” value (HepG2 [5])?
Answer: 1.06

Question: And the IC50 (HepG2 [6])?
Answer: 6.6 µM

Question: And the “Ratio IC50” value (MCF7 [7])?
Answer: 1.08

Question: And the IC50 (143B [8])?
Answer: 16.3 µM

Question: And the “Ratio IC50” value (143B [10])?
Answer: 0.54

Question: What about the IC50 (143B [11]) of the same compound?
Answer: 13 µM

Question: For `Oc1ccc(Cl)cc1` [PARACHLOROPHENOL], which IC50 (HeLa [2]) is on record?
Answer: 1680 µM

Question: What about the IC50 [3] of the same compound?
Answer: 1850 µM

Question: What about the IC50 (HepG2 [6]) of the same compound?
Answer: 1700 µM

Question: What about the IC50 (MCF7 [9]) of the same compound?
Answer: 1880 µM

Question: What about the IC50 (KB) of the same compound?
Answer: 1450 µM
